Results as given in ChEMBL document CHEMBL1128184, “Topoisomerase II-mediated DNA cleavage by adocia- and xestoquinones from the Philippine sponge Xestospongia sp” (J Med Chem, 1995).

Key:
HCT-116 = experiment: Cytotoxicity against HCT116 cells.; assay type: functional, cell-based; conditions: Homo sapiens
In short: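 HCT 116 human colon tumour cells in McCoy's medium with 10% FBS, seeded at 40 000 cells/well and allowed 4 h to attach. Drug added in DMSO (0.5%), 3 days continuous exposure, four replicate wells per dose. MTT (5 mg/mL in PBS) added for 4 h, formazan dissolved in acidic 2-propanol, A540 read against DMSO controls for percent growth inhibition.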

XRS6 = experiment: Cytotoxicity against CHO cell line xrs6; assay type: functional, cell-based; conditions: Cricetulus griseus
In short: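 MTT assay on DNA double-strand-break repair-deficient CHO xrs-6 cells grown in αMEM with serum, seeded at 60 000 cells/well and allowed to attach 4 h. Drug added from DMSO stock, final DMSO 1% or less, four replicate wells per dose. Exposure 18 h, then drug-free medium. Absorbance at 540 nm, compared against DMSO-only wells to give percent growth inhibition.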

[1] = Ratio of BR1 IC50 to xrs-6 IC50; assay type: functional
In short: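 MTT assay run in parallel on repair-competent CHO BR1 (40 000 cells/well) and repair-deficient xrs-6 (60 000 cells/well), both in αMEM with serum. 4 h attachment, then 18 h drug exposure from DMSO (final 1% or less), then drug-free medium. Four wells per dose, A540 against DMSO controls. The ratio is the BR1 IC50 divided by the xrs-6 IC50.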

[2] = molecular target: T1, DNA topoisomerase 2 (Drosophila melanogaster) (UniProt P15348); experiment: Inhibition of commercially obtained pure Drosophila Topoisomerase II in catalytic DNA unwinding.
T1 sequence (whole entry): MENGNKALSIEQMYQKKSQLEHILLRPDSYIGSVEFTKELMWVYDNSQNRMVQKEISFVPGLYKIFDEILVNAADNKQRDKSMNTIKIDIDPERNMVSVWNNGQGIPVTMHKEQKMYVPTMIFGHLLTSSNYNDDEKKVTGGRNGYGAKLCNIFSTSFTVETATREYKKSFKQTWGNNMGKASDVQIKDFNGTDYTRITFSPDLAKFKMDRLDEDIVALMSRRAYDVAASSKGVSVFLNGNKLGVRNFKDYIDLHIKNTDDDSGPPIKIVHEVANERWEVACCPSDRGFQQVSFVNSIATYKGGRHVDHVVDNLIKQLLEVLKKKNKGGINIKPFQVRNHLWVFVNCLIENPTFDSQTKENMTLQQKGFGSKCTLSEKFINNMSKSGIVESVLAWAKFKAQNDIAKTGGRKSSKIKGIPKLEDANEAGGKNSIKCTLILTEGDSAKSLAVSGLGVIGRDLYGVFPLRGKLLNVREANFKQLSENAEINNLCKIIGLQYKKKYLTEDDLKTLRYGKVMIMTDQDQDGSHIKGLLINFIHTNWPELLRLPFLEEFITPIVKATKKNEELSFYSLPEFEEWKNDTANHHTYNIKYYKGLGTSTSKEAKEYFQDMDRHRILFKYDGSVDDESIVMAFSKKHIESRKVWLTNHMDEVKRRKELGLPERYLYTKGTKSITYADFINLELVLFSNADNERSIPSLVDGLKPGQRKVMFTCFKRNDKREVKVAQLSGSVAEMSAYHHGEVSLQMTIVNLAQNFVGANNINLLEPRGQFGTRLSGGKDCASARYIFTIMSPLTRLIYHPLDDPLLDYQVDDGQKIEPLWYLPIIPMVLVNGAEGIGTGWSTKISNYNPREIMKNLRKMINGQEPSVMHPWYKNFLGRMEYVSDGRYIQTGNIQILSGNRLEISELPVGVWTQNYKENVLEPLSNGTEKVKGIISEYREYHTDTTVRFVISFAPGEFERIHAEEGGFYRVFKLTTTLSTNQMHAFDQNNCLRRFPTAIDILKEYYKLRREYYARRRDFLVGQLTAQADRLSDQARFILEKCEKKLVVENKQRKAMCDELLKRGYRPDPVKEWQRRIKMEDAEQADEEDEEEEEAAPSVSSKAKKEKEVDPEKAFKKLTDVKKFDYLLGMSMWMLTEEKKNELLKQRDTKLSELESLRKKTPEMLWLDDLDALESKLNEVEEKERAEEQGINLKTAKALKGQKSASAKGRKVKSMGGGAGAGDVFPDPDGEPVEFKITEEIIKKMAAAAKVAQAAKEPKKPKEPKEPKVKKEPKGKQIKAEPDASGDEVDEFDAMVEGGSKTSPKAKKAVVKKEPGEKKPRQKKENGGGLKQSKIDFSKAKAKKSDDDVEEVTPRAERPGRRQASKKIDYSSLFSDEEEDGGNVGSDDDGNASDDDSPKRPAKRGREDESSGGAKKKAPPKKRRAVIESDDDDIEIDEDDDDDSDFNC
In short: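 Relaxation assay with supercoiled pBR322 (0.5 μg) and pure Drosophila topoisomerase II at 3 units per reaction. Buffer: 50 mM Tris-HCl pH 8.0, 120 mM KCl, 10 mM MgCl2, 1 mM ATP, 0.5 mM DTT, 30 μg/mL BSA. Drug added in DMSO.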

[3] = molecular target: DNA topoisomerase II (Homo sapiens) (UniProt P11388+Q02880); experiment: In vitro inhibition of partially purified human ovarian carcinoma topoisomerase II of kDNA decatenation; assay type: protein assay
In short: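 Decatenation of kinetoplast DNA (0.2 μg) by one unit of partially purified human ovarian carcinoma topoisomerase II in 50 mM Tris-HCl pH 8.0, 120 mM KCl, 10 mM MgCl2, 1 mM ATP, 0.5 mM DTT, 30 μg/mL BSA. Compound added in DMSO. Stopped with sarkosyl stop buffer, 1% agarose/ethidium gel, UV visualization. Value is the concentration apparently inhibiting 90% of monomer-length kDNA production.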

Compound | IC50 (HCT-116) [µM] | IC50 (XRS6) [µM] | Ratio [1] | IC90 [2] [µM] | IC90 [3] [µM]
C[C@@]12CCCc3coc(c31)C(=O)c1cc3c(cc12)C(=O)C(Cl)=C(O)C3=O | 33 | 27 | 4.5 | – | –
COC1=CC(=O)c2cc3c(cc2C1=O)C(=O)c1occ2c1[C@@]3(C)CCC2 | 28 | 4.3 | 3 | – | –
C[C@@]12CCCc3coc(c31)C(=O)c1cc3c(cc12)C(=O)/C(=N/CCS(=O)(=O)O)C=C3O | > 143 | > 287 | – | – | –
C[C@@]12CCCc3coc(c31)C(=O)c1cc3c(cc12)C(=O)C1=NCCS(=O)(=O)C1=C3O [ADOCIAQUINONE A] | 24 | 78 | 3 | – | –
COc1cc(NS(C)(=O)=O)ccc1Nc1c2ccccc2nc2ccccc12 [AMSACRINE] | – | 0.24 | 4 | – | –
COC1=CC(=O)c2cc3c(cc2C1=O)[C@]1(C)CCCc2coc(c21)C3=O | 28 | 4.3 | 3 | – | –
C[C@@]12CCCc3coc(c31)C(=O)c1cc3c(cc12)C(=O)C=C(NCCS(=O)(=O)O)C3=O | > 143 | > 287 | – | – | –
COc1cc([C@@H]2c3cc4c(cc3[C@@H](O[C@@H]3O[C@@H]5CO[C@@H](C)O[C@H]5[C@H](O)[C@H]3O)[C@H]3COC(=O)[C@H]23)OCO4)cc(OC)c1O [ETOPOSIDE] | – | 0.14 | 7 | 85 | –
O=C1c2c(O)ccc(O)c2C(=O)c2c(NCCNCCO)ccc(NCCNCCO)c21 [MITOXANTRONE] | – | 0.001 | – | 56 | –
C[C@@]12CCCc3coc(c31)C(=O)c1cc3c(cc12)C(=O)C1=C(NCCS1(=O)=O)C3=O [ADOCIAQUINONE B] | 21 | 23 | 3 | 78 | < 11
C[C@@]12CCCc3coc(c31)C(=O)c1cc3c(cc12)C(=O)C(=O)C(Cl)=C3O | 33 | 27 | 4.5 | – | –
